Laboratory results: ChEMBL document CHEMBL2146456, “Identification and characterization of GABA(A) receptor modulatory diterpenes from Biota orientalis that decrease locomotor activity in mice” (J Nat Prod, 2011)

Experiments:
[1] = test system: Oocyte; test: Allosteric modulation of gamma-aminobutyric acid receptor A alpha1beta2gamma2S expressed in Xenopus oocytes assessed as potentiation of GABA-mediated chloride current at 10 uM by voltage clamp analysis relative to control; assay type: cell-based
Summary of the method: (§1)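 Oocytes were injected with α1β2γ2S, α1β3γ2S, α2β2γ2S, α3β2γ2S or α5β2γ2S cRNAs at a 1:1:10 ratio. Two-electrode voltage clamp was run 1–5 days post-injection in HEPES-buffered saline at pH 7.4. Compounds in GABA EC5–10 (3–10 μM) were given by automated fast perfusion: screening at 10 and 100 μM (n = 2), otherwise concentration series. Potentiation = I(GABA+Comp)/IGABA − 1, with nonlinear regression fits.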

[2] = test system: Oocyte; test: Allosteric modulation of gamma-aminobutyric acid receptor A alpha1beta2gamma2S expressed in Xenopus oocytes assessed as potentiation of GABA-mediated chloride current at 100 uM by voltage clamp analysis relative to control; assay type: cell-based; summary of the method: as §1

Imax [1] [%] | Imax [2] [%] | SMILES
-13.4 | -13.1 | C=C1CC[C@@H]2[C@](C)(CCC[C@]2(C)C(=O)OC)[C@H]1CCC1=CCOC1=O
3.8 | 3 | C=C[C@]1(C)C=C2CC[C@H]3[C@](C)(C=O)[C@@H](O)CC[C@]3(C)[C@H]2CC1
13.8 | 7.7 | C=C[C@]1(C)C=C2CC[C@H]3[C@](C)(CO)[C@@H](O)CC[C@]3(C)[C@H]2CC1
-10.6 | -15.1 | CC(C)c1c(O)ccc2c1CC[C@H]1C(C)(C)CCC[C@]21C
